Measurements reported in ChEMBL document CHEMBL2057141, “Imidazolopiperazines: lead optimization of the second-generation antimalarial agents” (J Med Chem, 2012).
One block for each molecule: values may come before it.

Tests used:
Plasmodium falciparum [1] = experiment: Antimalarial activity against Plasmodium falciparum 3D7 after 72 hrs by SYBR green fluorescence assay; type: functional, organism-based; conditions: 3D7, 72 h
Summary of the method: (§1)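 P. falciparum grown in O+ erythrocytes, screened in medium without human serum plus 0.5% Albumax II. Twelve-point half-log dilutions up to 10 μM final. 0.3% parasitemia, 2.5% hematocrit; 72 h at 37 °C under low-oxygen gas. Lysis buffer with SYBR Green added, 24 h at 25 °C, fluorescence read at 485/530 nm.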

Plasmodium falciparum [2] = experiment: Antimalarial activity against Plasmodium falciparum W2 after 72 hrs by SYBR green fluorescence assay; type: functional, organism-based; conditions: W2, 72 h; summary of the method: as §1
[3] = Permeability of the compound by PAMPA; type: ADME
Summary of the method: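 PAMPA in 96-well filter plates. Permeated compound quantified by UV absorbance at 260–290 nm. Reported as percentage absorbed.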

Mus musculus [4] = experiment: AUC (0 to 24 hrs) in Balb/c mouse at 5 mg/kg, iv; type: ADME, organism-based, Plasma; parameters: time < 24 hr, dose 5 mg/kg, route intravenous; conditions: in vivo
Summary of the method: (§2)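 Male Balb/c mice (n = 3 per group). Compound as a 2.5 mg/mL solution in PEG300/D5W 3:1, filtered. Given by lateral tail vein at 5 mg/kg (2 mL/kg) or orally at 20 mg/kg (8 mL/kg). Six serial 50 μL retro-orbital blood samples to 24 h, heparinized plasma. Plasma extracted with acetonitrile:methanol 3:1 with internal standard, LC-MS/MS. Noncompartmental analysis; F = AUCpo×dose_iv/AUCiv×dose_po.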

Mus musculus [5] = experiment: AUC (0 to 24 hrs) in Balb/c mouse at 20 mg/kg, po; type: ADME, organism-based, Plasma; parameters: time < 24 hr, dose 20 mg/kg, route oral; conditions: in vivo; summary of the method: as §2
Plasmodium berghei [6] = experiment: Antimalarial activity against Plasmodium berghei ANKA expressing GFP infected in po dosed NMRI mouse assessed as reduction of parasite level in blood administered 24 hrs post infection measured after 72 hrs post infection by flow cytometry; type: functional
[7] = Metabolic stability in mouse liver microsomes assessed as hepatic extraction ratio by LC/MS/MS analysis in presence of CYP; type: ADME, Microsome
Summary of the method: (§3)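 Liver microsomes (human, mouse, rat). Compound depletion followed by LC/MS/MS. Loss of parent used to derive in vitro half-life and hepatic extraction ratio.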

[8] = Metabolic stability in rat liver microsomes assessed as hepatic extraction ratio by LC/MS/MS analysis in presence of CYP; type: ADME, Microsome; summary of the method: as §3
[9] = Metabolic stability in human liver microsomes assessed as hepatic extraction ratio by LC/MS/MS analysis in presence of CYP; type: ADME, Microsome; summary of the method: as §3
[10] = target: Voltage-gated inwardly rectifying potassium channel KCNH2 (Homo sapiens, UniProt Q12809); experiment: Inhibition of human ERG channel expressed in CHO cells by patch clamp assay; type: cell-based
[11] = Apparent permeability across apical to basolateral side in human Caco2 cells by LC/MS analysis; type: ADME, cell-based; conditions: Caco-2
Summary of the method: (§4)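 Caco-2 monolayers in 96-well format. Compound measured in apical and basolateral chambers by LC/MS, giving Papp in the A–B and B–A directions. Values reported in cm/s × 10⁶.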

[12] = Apparent permeability across basolateral to apical side in human Caco2 cells by LC/MS analysis; type: ADME, cell-based; conditions: Caco-2; summary of the method: as §4
[13] = Volume of distribution in Balb/c mouse at 5 mg/kg, iv; type: ADME, organism-based; parameters: dose 5 mg/kg, route intravenous; conditions: in vivo; summary of the method: as §2
[14] = Clearance in Balb/c mouse plasma at 5 mg/kg, iv; type: ADME, organism-based; parameters: dose 5 mg/kg, route intravenous; summary of the method: as §2
[15] = Half life in Balb/c mouse at 5 mg/kg, iv; type: ADME, organism-based; parameters: dose 5 mg/kg, route intravenous; conditions: in vivo; summary of the method: as §2
[16] = Cmax in Balb/c mouse at 20 mg/kg, po; type: ADME, organism-based; parameters: dose 20 mg/kg, route oral; conditions: in vivo; summary of the method: as §2
[17] = Tmax in Balb/c mouse at 20 mg/kg, po; type: ADME, organism-based; parameters: dose 20 mg/kg, route oral; conditions: in vivo; summary of the method: as §2
[18] = Half life in Balb/c mouse at 20 mg/kg, po; type: ADME, organism-based; parameters: dose 20 mg/kg, route oral; conditions: in vivo; summary of the method: as §2
Mus musculus [19] = experiment: Oral bioavailability in Balb/c mouse at 20 mg/kg; type: ADME, organism-based; conditions: in vivo; summary of the method: as §2
Plasmodium berghei [20] = experiment: Antimalarial activity against Plasmodium berghei ANKA expressing GFP infected in NMRI mouse assessed as reduction of parasite level in blood at 30 mg/kg, po administered 24 hrs post infection measured after 72 hrs post infection by flow cytometry; type: functional; parameters: scale not given: the % may be the effect or the level left
Summary of the method: (§5)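 Female NMRI mice (20–22 g, n=3) are infected i.v. with 2×10^7 P. berghei GFP ANKA-infected erythrocytes. Oral compound in 75% PEG300/25% D5W is given at 10 mL/kg, once at 24 h or daily at 24/48/72 h post-infection. Parasitemia is read by flow cytometry at 72 h (single dose) or 96 h (triple dose). Activity is % reduction of mean parasitemia versus untreated controls.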

Plasmodium berghei [21] = experiment: Antimalarial activity against Plasmodium berghei ANKA expressing GFP infected in NMRI mouse assessed as reduction of parasite level in blood at 100 mg/kg, po administered 24 hrs post infection measured after 72 hrs post infection by flow cytometry; type: functional; parameters: scale not given: the % may be the effect or the level left; summary of the method: as §5
Plasmodium berghei [22] = experiment: Antimalarial activity against Plasmodium berghei ANKA expressing GFP infected in NMRI mouse assessed as reduction of parasite level in blood at 30 mg/kg, po administered 24 hrs post infection qd for 3 days measured after 96 hrs post infection by flow cytometry; type: functional; parameters: scale not given: the % may be the effect or the level left; summary of the method: as §5
Plasmodium berghei [23] = experiment: Antimalarial activity against Plasmodium berghei ANKA expressing GFP infected in NMRI mouse assessed as increase of mouse survival at 30 mg/kg, po administered 24 hrs post infection (reference value: 6 to 7 days); type: functional
Plasmodium berghei [24] = experiment: Antimalarial activity against Plasmodium berghei ANKA expressing GFP infected in NMRI mouse assessed as increase of mouse survival at 100 mg/kg, po administered 24 hrs post infection (reference value: 6 to 7 days); type: functional
Plasmodium berghei [25] = experiment: Antimalarial activity against Plasmodium berghei ANKA expressing GFP infected in NMRI mouse assessed as increase of mouse survival at 30 mg/kg, po administered 24 hrs post infection qd for 3 days (reference value: 6 to 7 days); type: functional
[26] = AUC (0 to 5 hrs) in Wistar rat at 10 mg/kg, po; type: ADME, organism-based; parameters: dose 10 mg/kg, route oral; conditions: plasma
[27] = Cmax in Wistar rat at 10 mg/kg, po; type: ADME, organism-based; parameters: dose 10 mg/kg, route oral; conditions: Wistar, in vivo
Summary of the method: (§6)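 Rat snapshot PK: two Wistar rats dosed orally at 10 mg/kg, formulated at 2.5 mg/mL in 75% PEG300/25% D5W. Blood (100 μL) taken at 0.5, 1, 3 and 5 h post dose. Plasma pooled by sampling time, then analysed by LC-MS/MS.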

Rattus norvegicus = experiment: Dose normalized AUC (0 to 5 hrs) in Wistar rat at 10 mg/kg, po; type: ADME, organism-based; parameters: dose 10 mg/kg, route oral; conditions: in vivo; summary of the method: as §6

Voltage-gated inwardly rectifying potassium channel KCNH2, sequence (Q12809 whole entry): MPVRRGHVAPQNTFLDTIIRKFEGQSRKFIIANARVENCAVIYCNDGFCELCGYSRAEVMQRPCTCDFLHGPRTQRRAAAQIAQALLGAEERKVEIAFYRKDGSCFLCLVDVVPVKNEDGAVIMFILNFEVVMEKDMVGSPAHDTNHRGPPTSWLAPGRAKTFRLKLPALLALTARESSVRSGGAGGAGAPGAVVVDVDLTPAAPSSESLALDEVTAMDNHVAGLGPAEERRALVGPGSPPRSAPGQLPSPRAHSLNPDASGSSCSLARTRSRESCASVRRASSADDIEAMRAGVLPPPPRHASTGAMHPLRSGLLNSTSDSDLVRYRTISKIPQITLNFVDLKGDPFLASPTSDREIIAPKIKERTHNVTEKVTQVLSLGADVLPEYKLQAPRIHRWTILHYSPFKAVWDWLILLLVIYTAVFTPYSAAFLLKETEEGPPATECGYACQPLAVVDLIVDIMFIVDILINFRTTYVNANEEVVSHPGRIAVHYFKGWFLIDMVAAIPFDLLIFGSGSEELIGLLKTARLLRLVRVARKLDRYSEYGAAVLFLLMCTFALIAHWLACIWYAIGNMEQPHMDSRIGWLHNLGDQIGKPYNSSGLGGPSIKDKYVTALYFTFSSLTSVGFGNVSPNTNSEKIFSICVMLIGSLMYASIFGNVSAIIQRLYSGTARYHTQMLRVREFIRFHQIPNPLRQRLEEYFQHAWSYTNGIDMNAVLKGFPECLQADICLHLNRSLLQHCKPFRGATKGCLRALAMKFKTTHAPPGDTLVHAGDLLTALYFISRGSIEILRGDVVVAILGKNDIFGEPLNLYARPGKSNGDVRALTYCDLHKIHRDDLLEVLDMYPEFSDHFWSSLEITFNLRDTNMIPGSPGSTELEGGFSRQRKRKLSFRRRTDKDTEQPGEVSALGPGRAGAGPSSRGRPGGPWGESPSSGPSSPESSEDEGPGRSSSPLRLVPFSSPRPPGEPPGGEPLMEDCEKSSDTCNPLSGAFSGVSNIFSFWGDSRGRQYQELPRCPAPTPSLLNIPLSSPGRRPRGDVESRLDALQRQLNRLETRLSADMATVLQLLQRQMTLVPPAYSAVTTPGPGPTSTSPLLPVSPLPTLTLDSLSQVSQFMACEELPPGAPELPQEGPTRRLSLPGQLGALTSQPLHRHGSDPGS

EC50 (Plasmodium falciparum [1]): 20 nM | EC50 (Plasmodium falciparum [2]): 25 nM | permeability [3]: 81% | AUC (Mus musculus [4]): 3.442 µM·h | AUC (Mus musculus [5]): 17.894 µM·h
Structure (SMILES): CC(C)(N)C(=O)N1CCn2c(nc(-c3ccc(F)cc3)c2Nc2ccc(F)cc2)C1

Structure (SMILES): CC(C)(N)C(=O)N1CCn2c(nc(-c3ccc(F)cc3)c2Nc2ccc(F)c(F)c2)C1
ED99 (Plasmodium berghei [6]): 26.5 mg/kg

EC50 (Plasmodium falciparum [1]): 24 nM | EC50 (Plasmodium falciparum [2]): 23 nM | permeability [3]: 52% | AUC (Mus musculus [4]): 1.072 µM·h | AUC (Mus musculus [5]): 0.965 µM·h
Structure (SMILES): NCC(=O)N1CCn2c(nc(-c3ccc(F)cc3)c2Nc2ccc(F)cc2)C1

Structure (SMILES): CC1(C)c2nc(-c3ccc(F)cc3)c(Nc3ccc(F)c(F)c3)n2CCN1C(=O)CN
EC50 (Plasmodium falciparum [1]): 4 nM | EC50 (Plasmodium falciparum [2]): 5 nM | hepatic extraction ratio [7]: 0.46 | hepatic extraction ratio [8]: 0.69 | hepatic extraction ratio [9]: 0.53 | IC50 [10]: > 30000 nM | permeability [3]: 51.5% | Papp A→B [11]: 0.61 ×10⁻⁶ cm/s | Papp B→A [12]: 1.3 ×10⁻⁶ cm/s | Vd [13]: 7.5 L/kg | clearance [14]: 27.5 mL/min/kg | half-life [15]: 5.5 h | AUC (Mus musculus [4]): 7.062 µM·h | Cmax [16]: 1720 nM | Tmax [17]: 3 h | half-life [18]: 5.21 h | AUC (Mus musculus [5]): 21.058 µM·h | F (Mus musculus [19]): 75% | Activity (Plasmodium berghei [20]): 99% | Activity (Plasmodium berghei [21]): 99.1% | Activity (Plasmodium berghei [22]): 99.7% | Survival (Plasmodium berghei [23]): 15 days | Survival (Plasmodium berghei [24]): 16.7 days | Survival (Plasmodium berghei [25]): 17 days | AUC(0-t) at 4 h [26]: 0.367 µM·h | Cmax [27]: 96.7 nM | AUC/dose (Rattus norvegicus): 0.95 min.ug/ml/(mg/kg)

EC50 (Plasmodium falciparum [1]): 4 nM | EC50 (Plasmodium falciparum [2]): 4 nM
Structure (SMILES): NCC(=O)N1CCn2c(nc(-c3ccc(F)cc3)c2Nc2ccc(F)c(Cl)c2)C1

EC50 (Plasmodium falciparum [1]): 29 nM | EC50 (Plasmodium falciparum [2]): 24 nM
Structure (SMILES): C[C@H]1c2nc(-c3ccc(F)cc3)c(Nc3ccc(F)c(Cl)c3)n2CCN1C(=O)CN

EC50 (Plasmodium falciparum [1]): 31 nM | EC50 (Plasmodium falciparum [2]): 29 nM
Structure (SMILES): C[C@@H]1c2nc(-c3ccc(F)cc3)c(Nc3ccc(F)c(Cl)c3)n2CCN1C(=O)CN

EC50 (Plasmodium falciparum [1]): 343 nM | EC50 (Plasmodium falciparum [2]): 470 nM
Structure (SMILES): CC(C)[C@H]1c2nc(-c3ccc(F)cc3)c(Nc3ccc(F)c(Cl)c3)n2CCN1C(=O)CN

EC50 (Plasmodium falciparum [1]): 168 nM | EC50 (Plasmodium falciparum [2]): 202 nM
Structure (SMILES): CC(C)[C@@H]1c2nc(-c3ccc(F)cc3)c(Nc3ccc(F)c(Cl)c3)n2CCN1C(=O)CN

EC50 (Plasmodium falciparum [1]): 27 nM | EC50 (Plasmodium falciparum [2]): 24 nM
Structure (SMILES): CC1(C)c2nc(-c3ccc(F)cc3)c(Nc3ccc(F)c(Cl)c3)n2CCN1C(=O)CN

EC50 (Plasmodium falciparum [1]): 8 nM | EC50 (Plasmodium falciparum [2]): 6 nM
Structure (SMILES): Cc1ccc(Nc2c(-c3ccc(F)cc3)nc3n2CCN(C(=O)CN)C3(C)C)cc1
